The text below walks through data of ChEMBL document CHEMBL4007486, “Prospective Evaluation of Free Energy Calculations for the Prioritization of Cathepsin L Inhibitors” (J Med Chem, 2017).

In data set [1] the target is T1, Procathepsin L (Homo sapiens, UniProt P07711). The experiment in a line: Inhibition of human Cathepsin L by fluorescence assay based Cheng-Prusoff equation analysis. Summed up:
(§1)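 Fluorescence-based enzymatic assay against human cathepsin L, run as previously described. IC50 was measured, and Ki was then calculated from it with the Cheng-Prusoff equation.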

The nature of data set [2]: Lipophilicity, logD of the compound. The format is physicochemical. To be noted: octanol/water.
Data set [3] addresses T1, Procathepsin L. The experiment in a line: Inhibition of human Cathepsin L. The gist of the method:
as §1

Bounds are passed on as bounds.

T1 sequence (P07711 whole entry): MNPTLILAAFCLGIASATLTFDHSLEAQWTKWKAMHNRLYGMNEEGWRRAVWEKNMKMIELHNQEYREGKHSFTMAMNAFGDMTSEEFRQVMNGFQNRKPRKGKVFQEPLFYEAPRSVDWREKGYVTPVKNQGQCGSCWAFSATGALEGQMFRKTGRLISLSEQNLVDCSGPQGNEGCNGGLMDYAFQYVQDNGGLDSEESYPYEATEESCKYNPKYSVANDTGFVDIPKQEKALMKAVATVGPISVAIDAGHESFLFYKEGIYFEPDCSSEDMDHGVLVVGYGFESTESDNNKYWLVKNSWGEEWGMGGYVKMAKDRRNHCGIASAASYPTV

For the molecule `N#Cc1ncc(F)c(N(CCC2CCOCC2)Cc2ccc3c(c2)OCO3)n1`, at Procathepsin L [1], the affinity, expressed as Ki, was 2790 nM. Also, the logD in data set [2] turned out to be 3.46. With `N#Cc1ncc(F)c(N(CCOc2ccccc2)Cc2ccc3c(c2)OCO3)n1`, the Ki on Procathepsin L [1] is 77 nM.

The molecule `N#Cc1nc(N2CCOCC2)nc(N(Cc2ccc(Cl)cc2)C2CCCCC2)n1` gave a Ki on Procathepsin L [3] of 13 nM. At Procathepsin L [1], `N#Cc1cccc(CCN(Cc2ccc3c(c2)OCO3)c2nc(C#N)ncc2F)c1` returned a Ki of 304 nM. In data set [2], this molecule registered a logD of 2.12. In turn, `N#Cc1ncc(F)c(N(Cc2ccccc2)Cc2ccc3c(c2)OCO3)n1` registered a Ki on Procathepsin L [1] greater than 5100 nM. On the same count and under the same terms, as for `N#Cc1ncc(F)c(N(CCCc2noc(-c3ccccc3)n2)Cc2ccc3c(c2)OCO3)n1`, the figure is 91 nM; as for `N#Cc1ncc(F)c(N(Cc2ccc3c(c2)OCO3)[C@H]2CC[C@H](C(F)(F)F)CC2)n1`, greater than 5100 nM; as for `N#Cc1ncc(F)c(N(Cc2ccc3c(c2)OCO3)c2cccc(OCc3ccccc3)c2)n1`, greater than 5100 nM. On the same count and under the same terms, as for `N#Cc1ncc(F)c(N(CCc2cccc(Br)c2)Cc2ccc3c(c2)OCO3)n1`, the figure is 358 nM; as for `N#Cc1ncc(F)c(N(CCOc2ccc3ccccc3c2)Cc2ccc3c(c2)OCO3)n1`, 123 nM; as for `CC(C)=CCN(Cc1ccc2c(c1)OCO2)c1nc(C#N)ncc1F`, 1010 nM.

As for `N#Cc1ncc(F)c(N(Cc2ccc3c(c2)OCO3)CC2CCCC2)n1`, the Ki at Procathepsin L [1] was 12 nM. Same read-out and setting: as for `COc1cccc(CCCN(Cc2ccc3c(c2)OCO3)c2nc(C#N)ncc2F)c1`, the figure is 30 nM. At Procathepsin L [1], `CSc1cccc(N(Cc2ccc3c(c2)OCO3)c2nc(C#N)ncc2F)c1` came in with a Ki of 5100 nM. As for `Cc1nsc(N2CCC(N(Cc3ccc4c(c3)OCO4)c3nc(C#N)ncc3F)CC2)n1`, affinity on Procathepsin L [1] was put at a Ki of 411 nM. This molecule showed a logD in data set [2] of 3.49. As for `N#Cc1ncc(F)c(N(CCOc2ccc(Cl)cc2)Cc2ccc3c(c2)OCO3)n1`, the Ki at Procathepsin L [1] came to 167 nM. `CNCCc1cccc(N(Cc2ccc3c(c2)OCO3)c2nc(C#N)ncc2F)c1`: the Ki on Procathepsin L [1] is greater than 5100 nM. The same measure, in the same setting: for `N#Cc1ncc(F)c(N(CCCc2ccc(Cl)cc2)Cc2ccc3c(c2)OCO3)n1` the value was 27 nM.

`N#Cc1ncc(F)c(N(Cc2ccc3c(c2)OCO3)c2ccc(F)cc2)n1` returned a Ki at Procathepsin L [1] of 952 nM. The molecule further registered a logD in data set [2] of 3.49. In turn, `N#Cc1ncc(F)c(N(Cc2ccc3c(c2)OCO3)C2CCCCC2)n1` returned a Ki at Procathepsin L [3] of 200 nM. `N#Cc1ncc(F)c(N(Cc2ccc3c(c2)OCO3)[C@H]2CC[C@@H](C(F)(F)F)CC2)n1` displayed a Ki on Procathepsin L [1] of 3500 nM.

On Procathepsin L [1], `N#Cc1ncc(F)c(N(Cc2ccc3c(c2)OCO3)C2CCSCC2)n1` registered a Ki of 515 nM. In data set [2], this molecule showed a logD of 3.61.

`N#Cc1ncc(F)c(N(CCc2ccncc2)Cc2ccc3c(c2)OCO3)n1`: the Ki at Procathepsin L [1] stood at 505 nM. In addition, the logD in data set [2] was 3.15. Turning to `N#Cc1ncc(F)c(N(Cc2ccc3c(c2)OCO3)CC2CC2)n1`, the Ki at Procathepsin L [1] amounted to 77 nM. The pH-dependent lipophilicity (logD) in data set [2] came out at 3.02. Regarding `N#Cc1ncc(F)c(N(CCC(F)(F)F)Cc2ccc3c(c2)OCO3)n1`, the Ki at Procathepsin L [1] was found to be 25 nM. In data set [2], this molecule had a logD of 3.16. Consider `N#Cc1ncc(F)c(N(Cc2ccc(Cl)cc2)Cc2ccc3c(c2)OCO3)n1`, for which the inhibition constant (Ki) at Procathepsin L [1] is greater than 5100 nM. On the same count and under the same terms, for `N#Cc1ncc(F)c(N(Cc2ccc3c(c2)OCO3)c2ccc(OCC3CC3)cc2)n1` the value was greater than 5100 nM.

Take `N#Cc1ncc(F)c(N(CCc2ccccc2)Cc2ccc3c(c2)OCO3)n1`: the Ki on Procathepsin L [1] stood at 217 nM. In turn, `CC1(N(Cc2ccc3c(c2)OCO3)c2nc(C#N)ncc2F)CC1` came in with a Ki at Procathepsin L [1] greater than 5100 nM. For the same molecule, the logD in data set [2] was 3.38. At Procathepsin L [1], `N#Cc1ncc(F)c(N(Cc2ccc3c(c2)OCO3)c2ccccc2)n1` gave an inhibition constant (Ki) of 1800 nM. The logD in data set [2] is 3.44.

`N#Cc1ncc(F)c(N(Cc2ccc3c(c2)OCO3)c2ccc(Oc3cccnc3)cc2)n1` registered a Ki at Procathepsin L [1] of 1020 nM.

Molecule `N#Cc1ncc(F)c(N(Cc2ccc3c(c2)OCO3)c2ccc(OCC(F)(F)F)cc2)n1` registered a Ki on Procathepsin L [1] greater than 5100 nM.

For `Cc1nc2n(c(=O)c1CCN(Cc1ccc3c(c1)OCO3)c1nc(C#N)ncc1F)CCCC2`, at Procathepsin L [1], the affinity, expressed as Ki, was 1750 nM. Further, the logD in data set [2] came to 2.96. As for `N#Cc1ncc(F)c(N(CCc2ccsc2)Cc2ccc3c(c2)OCO3)n1`, the Ki on Procathepsin L [1] turned out to be 671 nM. On to `Cc1cc(OCCN(Cc2ccc3c(c2)OCO3)c2nc(C#N)ncc2F)cc(C)c1Cl`, for which the Ki at Procathepsin L [1] turned out to be 1430 nM. For the same molecule, the logD in data set [2] was determined as 2.32.

`CC(C)[C@H]1CC[C@@H](N(Cc2ccc3c(c2)OCO3)c2nc(C#N)ncc2F)CC1` registered a Ki at Procathepsin L [1] of 3020 nM. For the same molecule, the logD in data set [2] is 2.74. Taken in the same sequence, the figures for `N#Cc1ncc(F)c(N(CCc2ccccn2)Cc2ccc3c(c2)OCO3)n1` were 3860 nM and 3.39. Consider `N#Cc1ncc(F)c(N(CCc2ccc(F)cc2)Cc2ccc3c(c2)OCO3)n1`, for which the affinity at Procathepsin L [1], expressed as Ki, was 279 nM.

A word on the Ki: it is the equilibrium dissociation constant of an inhibitor or competing ligand from its target. Low values mean higher affinity, high ones lower affinity. For orientation: logD means lipophilicity at a set pH, counting ionised and neutral species. Low values mean a more hydrophilic compound, high ones a more lipophilic compound.
